Here are results for 26 compounds from PubChem BioAssay AID1899 (The Scripps Research Institute Molecular Screening Center, 2009).

About 1,000 (0.33%) of roughly 300,000 compounds were called active. The list comes from a sample in which actives are over-represented; it also holds similar structures and randomly drawn compounds. A number with no mark means an inactive call.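 How the source made its calls: active means inhibition above the mean of all tested compounds plus 3 SD, set per screening campaign (cut at about 45% in these data); inactive means the rest.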

The test system of the experiment is HCV core protein (residues 1-106) dimerization. The experiment can be described thus: blockers of core106 self-association – biochemical, TR-FRET, high-throughput, primary screen (AID 1899). As to conditions: TR-FRET GST/Flag-core106 dimerization, 1536-well; at 5 µM; active compounds read high. In outline: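 Assay system: Tagged HCV core106 pair (GST and Flag) | Buffer or medium: KF-containing HEPES buffer, pH 7.45, DTT, CHAPS, BSA | Also added: Eu donor and XL665 acceptor anti-tag antibodies | Dosing: One concentration, 5 µM, in 0.5% DMSO | Timing: 4 h at 22.5 °C | Technique: TR-FRET 671 and 617 nm emission | Repeats: Singlicate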
As to `CCCn1c(O)c(CN2CCCC(C)C2)c(C)c(C#N)c1=O` (stereo unspecified), the inhibition is -8.8%.

As for `Cn1cc(-c2ccccc2)cc(C#N)c1=O`, the inhibition is 7.52%.

`COC(=O)C1=C(C)NC2=C(C(=O)c3ccccc32)C1c1ccc(-c2ccc(C(=O)O)cc2)o1` (stereo unspecified): the inhibition is 5.77%.

As for `CC(=O)c1ccc(S(=O)(=O)N2CCC3(CC2)OCCO3)cc1`, the inhibition is -8.35%.

In the case of `CSc1ccc(-c2c(C#N)c(N)nc3c2c(C)nn3-c2ccccc2)cc1`, the inhibition is 49.1% (active).

As for `Fc1ccc2c(c1)C(c1cccnc1)=NNC(c1cccs1)=N2`, the inhibition is -0.24%.

On to `COC(=O)CCCC1=CC2=CC(=O)C(C)(OC(=O)c3cccs3)C(=O)C2=CN1CC(C)C` (stereo unspecified), for which the inhibition was 11.6%.

For `COc1ccc(NC(=O)Cn2ncn3c(cc4ccccc43)c2=O)c(OC)c1OC`, the inhibition was 50.6% (active).

Consider `Cc1ccc(C)c(OCCC(=O)Nc2cccc(S(=O)(=O)N3CCCC3)c2)c1`, for which the inhibition was -2.89%.

Regarding `O=C(CN1CCN(S(=O)(=O)/C=C/c2ccccc2)CC1)Nc1ccc(N2CCOCC2)cc1`, the inhibition was 2.85%.

For `Cc1nn2c(c1-c1ccccc1)N=C(c1ccco1)CC2c1ccccc1` (stereo unspecified), the inhibition was 54.2% (active).

As to `Cn1cncc1COC(=O)c1ccc(Cl)cc1`, the inhibition is 1.11%.

In the case of `CNC(=O)C1CCN(S(=O)(=O)c2c(C)noc2/C=C/c2cccc(C)c2)CC1`, the inhibition was -2.65%.

With `COc1ccc2oc(=O)c(C(=O)NCc3ccccn3)cc2c1`, the inhibition is -1.18%.

On to `COC(=O)c1cc(-c2cccs2)nc2ccccc12`, for which the inhibition is 3.48%.

Consider `O=C(Nc1ccc(-n2ccnc2P(=O)(O)c2ccccc2)cc1)c1ccccc1Br`, for which the inhibition was 3.36%.

On to `N#Cc1ccccc1CN1C(=O)S/C(=C/c2cccn2-c2cccc(C(=O)O)c2)C1=O`, for which the inhibition is 74.2% (active).

As for `Cc1cc(NC(=O)CCC(=O)N(CC(=O)NC2CCCC2)c2ccc(F)cc2)no1`, the inhibition was 0.03%.

For the compound `O=[N+]([O-])C(=c1ccc2c(c1)N1C3=C(CCCC3)CC3CCCCC31N=2)[N+](=O)[O-]` (stereo unspecified), the inhibition is 62.9% (active).

In the case of `COc1ccc(C(=O)COC(=O)Cn2cnc3c2c(=O)n(C)c(=O)n3C)c(OC)c1`, the inhibition was -0.66%.

In the case of `CCc1ccc(NC(=O)Cn2ncn3c(cc4ccccc43)c2=O)cc1`, the inhibition is 13%.

Take `C/C(=N\NC(=O)CC(C)C)c1c(C(F)(F)F)[nH]n(-c2nc3ccccc3s2)c1=O`: the inhibition is -0.73%.

As to `CCOc1ccc(NC(=S)NC(=O)/C=C/c2ccc(OC)cc2)c([N+](=O)[O-])c1`, the inhibition was 47.8% (active).

`CC(C)(C)OC(=O)NCCCC1=CC2=CC(=O)C(C)(OC(=O)c3ccco3)C(=O)C2=CO1` (stereo unspecified): the inhibition was 28.9%.

On to `Cc1ccc(NC(=S)NC(=O)/C=C/c2ccc(Cl)cc2)cc1`, for which the inhibition is -5.71%.

With `Cc1nc2c(c(C)nn2-c2ccccc2)c(C)c1C`, the inhibition is -4.33%.
